The values below come from ChEMBL document CHEMBL1135836, “Cyclodextrin-derived host molecules as reversal agents for the neuromuscular blocker rocuronium bromide: synthesis and structure-activity relationships” (J Med Chem, 2002).

Type in all cases: functional
Experiment [1] has as its system Cavia porcellus. In words: In vivo reversal activity versus ~90% block by rocuronium in guinea pig, expressed as % of maximum reversal at 3.2 umol/kg conc. An outline of the steps:
(§1)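 Male Dunkin-Hartley guinea pigs (600-900 g) anaesthetized ip with pentobarbitone 10 mg/kg plus urethane 1000 mg/kg, tracheotomized and artificially ventilated. Continuous iv rocuronium bromide infusion (~10 nmol kg-1 min-1) raised until steady-state twitch block of 85-90%. Increasing single iv doses of reversal agent given by a separate catheter. Max reversal is peak twitch recovery versus preblock height at highest dose tested; means ± SEM, n ≥ 2 or single experiment.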

The species named for experiment [2] is Mus musculus. In words: In vitro reversal activity versus ~90% block by rocuronium in isolated mouse hemidiaphragm, expressed as % of maximum reversal at 14.4 uM conc.
Experiment [3] relates to Cavia porcellus. In words: In vivo reversal activity versus ~90% block by rocuronium in guinea pig. The gist of the method: (§2)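 Male Dunkin-Hartley guinea pigs (600-900 g), anaesthetized ip with pentobarbitone 10 mg/kg plus urethane 1000 mg/kg, tracheotomized and ventilated. Continuous iv rocuronium infusion (~10 nmol kg-1 min-1) was raised to a steady 85-90% block. Increasing iv doses of agent were given cumulatively. ED50 = 50% recovery versus preblock twitch, by regression. Mean ± SEM of at least two experiments, or one.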

The species named for experiment [4] is Mus musculus. In words: In vitro reversal activity versus ~90% block by rocuronium in isolated mouse hemidiaphragm, expressed as effective conc.
Experiment [5] concerns Cavia porcellus. In words: In vivo reversal activity versus ~90% block by rocuronium in guinea pig, expressed as % of maximum reversal at 21 umol/kg conc. An outline of the steps:
as §1

The species entered for experiment [6] is Mus musculus. In words: In vitro reversal activity versus ~90% block by rocuronium in isolated mouse hemidiaphragm, expressed as % of maximum reversal at 18 uM conc.
In experiment [7] the test system is Cavia porcellus. In words: In vivo reversal activity versus ~90% block by rocuronium in guinea pig, expressed as % of maximum reversal at 1.3 umol/kg conc. An outline of the steps:
as §2

The species entered for experiment [8] is Mus musculus. In words: In vitro reversal activity versus ~90% block by rocuronium in isolated mouse hemidiaphragm, expressed as % of maximum reversal at 7.2 uM conc.
Experiment [9] deals with Cavia porcellus. In words: In vivo reversal activity versus ~90% block by rocuronium in guinea pig, expressed as % of maximum reversal at 25.6 umol/kg conc. The gist of the method:
as §1

A word on the ED50: it is the dose at which the effect has come halfway, by size or by number of responders. By EC50 is commonly meant the concentration that produces a half-maximal response. As for `O=C([O-])CCCSCC1O[C@@H]2O[C@@H]3C(CSCCCC(=O)[O-])O[C@H](O[C@@H]4C(CSCCCC(=O)[O-])O[C@H](O[C@@H]5C(CSCCCC(=O)[O-])O[C@@H](O[C@@H]6C(CSCCCC(=O)[O-])O[C@H](O[C@@H]7C(CSCCCC(=O)[O-])O[C@H](O[C@@H]8C(CSCCCC(=O)[O-])O[C@H](O[C@H]1C(O)C2O)C(O)C8O)C(O)C7O)C(O)C6O)C(O)C5O)C(O)C4O)C(O)C3O.[Na+].[Na+].[Na+].[Na+].[Na+].[Na+].[Na+]` (stereo partly specified), the Max reversal turned out to be 99.6% in experiment [1] and 95.3% in experiment [2]. The 50% effective dose (ED50) in [3] was 0.49 µmol/kg. Besides, the EC50 in experiment [4] was 5 µM.

For `O=C([O-])CSCC1O[C@@H]2O[C@@H]3C(CSCC(=O)[O-])O[C@H](O[C@@H]4C(CSCC(=O)[O-])O[C@H](O[C@@H]5C(CSCC(=O)[O-])O[C@H](O[C@@H]6C(CSCC(=O)[O-])O[C@H](O[C@@H]7C(CSCC(=O)[O-])O[C@H](O[C@H]1C(O)C2O)C(O)C7O)C(O)C6O)C(O)C5O)C(O)C4O)C(O)C3O.[Na+].[Na+].[Na+].[Na+].[Na+].[Na+]` (stereo partly specified), the Max reversal in experiment [5] is given as 3.6%; in experiment [6], 22.8%. Further, in [3], the median effective dose (ED50) is greater than 21 µmol/kg. Besides, the concentration for a half-maximal effect (EC50) in [4] was greater than 18 µM.

With `O=C([O-])c1cccc(SCC2O[C@@H]3O[C@@H]4C(CSc5cccc(C(=O)[O-])c5)O[C@H](O[C@@H]5C(CSc6cccc(C(=O)[O-])c6)O[C@H](O[C@@H]6C(CSc7cccc(C(=O)[O-])c7)O[C@H](O[C@@H]7C(CSc8cccc(C(=O)[O-])c8)O[C@H](O[C@@H]8C(CSc9cccc(C(=O)[O-])c9)O[C@H](O[C@@H]9C(CSc%10cccc(C(=O)[O-])c%10)O[C@H](O[C@@H]%10C(CSc%11cccc(C(=O)[O-])c%11)O[C@H](O[C@H]2C(O)C3O)C(O)C%10O)C(O)C9O)C(O)C8O)C(O)C7O)C(O)C6O)C(O)C5O)C(O)C4O)c1.[Na+].[Na+].[Na+].[Na+].[Na+].[Na+].[Na+].[Na+]` (stereo partly specified), the Max reversal in [7] is 102%; in [8] it was 95.7%. In addition, the 50% effective dose (ED50) in experiment [3] came out at 0.28 µmol/kg. In experiment [4], the half-maximal effective concentration (EC50) was determined as 3.3 µM.

Take `Oc1ccc(SCC2O[C@@H]3O[C@@H]4C(CSc5ccc(O)cc5)O[C@H](O[C@@H]5C(CSc6ccc(O)cc6)O[C@H](O[C@@H]6C(CSc7ccc(O)cc7)O[C@H](O[C@@H]7C(CSc8ccc(O)cc8)O[C@H](O[C@@H]8C(CSc9ccc(O)cc9)O[C@H](O[C@@H]9C(CSc%10ccc(O)cc%10)O[C@H](O[C@@H]%10C(CSc%11ccc(O)cc%11)O[C@H](O[C@H]2C(O)C3O)C(O)C%10O)C(O)C9O)C(O)C8O)C(O)C7O)C(O)C6O)C(O)C5O)C(O)C4O)cc1` (stereo partly specified): the Max reversal came to 93.2% in experiment [2] and 79.3% in [9]. Also, the ED50 in experiment [3] turned out to be 4.1 µmol/kg. Also, the EC50 in experiment [4] was 4.9 µM.
